Measured values taken from PubChem BioAssay.
Active and inactive are the calls of the source. Cut-off read from the data, not from the text of the source, unless noted: active = inhibition above about 30%; inactive = the rest.

Legend:
[1] = reducers of endogenous Her2 protein level, primary screen, SKBR3 breast tumor cells, AlphaScreen, ATP viability (AID 461;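 active = Her2 level under about 52% in both replicate screens, with viability over 70% of control, limit read from the data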;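 for Her2 level: lower value means less Her2 protein in the cells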;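 for viability: percent of carrier control wells set as 100% viability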); details: 18-24 h, measured here: SKBR3 viability, ATP luminescence, at 10 µM
[2] = target: Receptor tyrosine-protein kinase erbB-2 (Homo sapiens) (UniProt P04626); assay: as above; details: 18-24 h, at 10 µM, stronger effect = lower value
Chain of Receptor tyrosine-protein kinase erbB-2 (Homo sapiens) (P04626 whole entry, looked up): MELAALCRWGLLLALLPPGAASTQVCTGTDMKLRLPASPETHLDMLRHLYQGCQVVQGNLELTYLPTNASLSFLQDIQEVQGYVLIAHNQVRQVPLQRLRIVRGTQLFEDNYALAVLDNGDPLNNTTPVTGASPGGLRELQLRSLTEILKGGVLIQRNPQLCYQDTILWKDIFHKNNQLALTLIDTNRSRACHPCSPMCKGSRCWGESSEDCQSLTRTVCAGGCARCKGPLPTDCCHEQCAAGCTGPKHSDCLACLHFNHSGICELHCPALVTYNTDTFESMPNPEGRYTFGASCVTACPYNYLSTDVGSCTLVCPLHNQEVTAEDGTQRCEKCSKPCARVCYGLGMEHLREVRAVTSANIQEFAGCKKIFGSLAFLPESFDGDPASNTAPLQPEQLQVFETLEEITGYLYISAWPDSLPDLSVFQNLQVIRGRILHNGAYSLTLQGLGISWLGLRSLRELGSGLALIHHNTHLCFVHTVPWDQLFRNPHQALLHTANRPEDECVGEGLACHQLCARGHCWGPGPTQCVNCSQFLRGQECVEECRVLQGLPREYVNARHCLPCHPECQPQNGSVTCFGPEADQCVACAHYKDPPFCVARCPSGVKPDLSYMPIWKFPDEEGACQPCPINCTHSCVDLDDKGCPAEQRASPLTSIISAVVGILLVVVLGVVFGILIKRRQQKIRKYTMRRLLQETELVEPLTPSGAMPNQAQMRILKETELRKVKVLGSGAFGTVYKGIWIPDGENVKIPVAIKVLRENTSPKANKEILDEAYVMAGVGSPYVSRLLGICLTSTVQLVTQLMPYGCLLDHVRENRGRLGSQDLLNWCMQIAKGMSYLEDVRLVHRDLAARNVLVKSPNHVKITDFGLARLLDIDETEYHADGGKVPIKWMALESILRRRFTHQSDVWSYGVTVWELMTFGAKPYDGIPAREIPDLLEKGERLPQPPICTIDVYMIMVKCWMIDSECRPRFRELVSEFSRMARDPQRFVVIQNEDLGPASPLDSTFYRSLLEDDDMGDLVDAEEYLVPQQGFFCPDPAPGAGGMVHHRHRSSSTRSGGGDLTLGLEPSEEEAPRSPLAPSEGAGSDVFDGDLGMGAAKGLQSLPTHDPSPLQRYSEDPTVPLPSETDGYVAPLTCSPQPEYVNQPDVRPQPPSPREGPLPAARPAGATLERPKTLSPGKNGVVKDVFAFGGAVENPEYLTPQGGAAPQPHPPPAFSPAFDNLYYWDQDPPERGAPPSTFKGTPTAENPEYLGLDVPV

[3] = SK-BR-3 cell growth inhibitors, pilot screen, 24 h, human (AID 572;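 active = viability at or below 10% of carrier control in both of two separate runs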;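 note: compound exposure lasted between 18 and 24 h rather than exactly 24 h; 100% = carrier-treated control wells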); details: SK-BR-3 viability, CellTiter-Glo luminescence, at 10 µM, stronger effect = lower value
[4] = HUVEC growth inhibition – cell-based, human, primary screen (AID 575;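 active = viability at or below 30% in both replicate assays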;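 note: 100% = median of untreated cell wells with 0.1% DMSO on each plate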); details: HUVEC proliferation, CellTiter-Glo luminescence, 72 h; at 10 µM; stronger effect = lower value
Outline: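 Assay system: primary human umbilical vein endothelial cells / Buffer or medium: endothelial basal medium with 2% FBS plus growth supplements / Compound dosing: one dose, 10 µM final, 0.1% DMSO / Timing: 72 h treatment at 37 °C / Signal: CTG luminescence / Benchmarks: 32 DMSO-only cell-control wells (high), 32 MePR drug-control wells (low) per plate / Plate: collagen-coated 384-well format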

[5] = growth inhibitors of H69AR lung tumor, primary screen, human, duplicate replicates (AID 580;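 active = viability at or under a set limit in both replicates, limit being median viability minus 3 SD, cut at about 48% in these data, passing the limit was not always enough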;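 note: 100% = mean luminescence of untreated wells and 0% = no signal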); details: H69AR lung tumor cells viability, ATP luminescence, 72 h; at 10 µM; stronger effect = lower value
[6] = reversal of MRP1-mediated doxorubicin resistance, pilot screen, H69AR cells, doxorubicin co-treatment (AID 601;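 active = viability loss from added drug above about 55%, and viability with drug at most 40%, in both replicates, limit read from the data, passing the limit was not always enough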); details: CellTiter-Glo, 72 h, at 10 µM; for differential viability (reversal): stronger effect = higher value
[7] = 384-well plate pilot, post-Golgi transport modulator project, inhibition of yeast transport mutant growth (AID 636; in the data active = inhibition above about 31%); details: absorbance 615 nm, about 18 h, stronger effect = higher value
[8] = growth suppression of yeast trafficking mutant, preliminary HTS, modulators of trafficking downstream of Golgi apparatus project, 1536-format plate, OD 615 nm (AID 637); details: yeast transport mutant growth, absorbance 615 nm, 18 h; stronger effect = higher value
[9] = H69AR cells + 2 uM doxorubicin, measured here: viability with 2 uM doxorubicin, stronger effect = lower value
[10] = H69AR cells, compound alone cytotoxicity

Row | SMILES | viability [1] | Her2 level [2] | viability [3] | viability [4] | viability [5] | differential viability (reversal) ([6]; H69AR cells + 2 uM doxorubicin) | viability [6, 9] | viability [6, 10] | inhibition [7] | inhibition [8]
1 | CC1CCN(C(=S)c2ccccc2O)CC1 | 116% | 105% (inactive) | 116% (inactive) | 92.8% (inactive) | 89% (inactive) | -0.9% (inactive) | 89.9% | 89% | -5.2% (inactive) | -6.29% (inactive)
2 | CC1(C)OC(=O)N(c2cccnc2)C1(C)O (stereo not given) | 117% | 83% (inactive) | 117% (inactive) | 100% (inactive) | 91.5% (inactive) | 11.6% (inactive) | 80% | 91.5% | -5.6% (inactive) | 3.02% (inactive)
3 | Cn1c(=O)c2c(nc(NCc3ccco3)n2C/C=C/c2ccccc2)n(C)c1=O | 100% | 84.5% (inactive) | 100% (inactive) | 89.3% (inactive) | 101% (inactive) | 5.26% (inactive) | 96.1% | 101% | -1.69% (inactive) | 0.16% (inactive)
4 | COc1ccc(C(O)Cn2c(=N)n(CCCN(C)C)c3ccccc32)cc1 (stereo not given) | 78.5% | 102% (inactive) | 78.5% (inactive) | 90.3% (inactive) | 97.5% (inactive) | 6.39% (inactive) | 91.1% | 97.5% | -0.26% (inactive) | -6.51% (inactive)
5 | CC1=C(C(=O)OC(C)C)C(C2CC=CCC2)NC(=O)N1 (stereo not given) | 95.5% | 113% (inactive) | 95.5% (inactive) | 98.5% (inactive) | 87.3% (inactive) | -1.42% (inactive) | 88.7% | 87.3% | 0.77% (inactive) | -10.7% (inactive)
6 | O=C1c2cccnc2C(O)N1Cc1ccc(F)cc1 (stereo not given) | 104% | 88% (inactive) | 104% (inactive) | 88.8% (inactive) | 102% (inactive) | 3.87% (inactive) | 97.7% | 102% | -4.53% (inactive) | 2.95% (inactive)
7 | CC(C)(C)c1nc(CN2CCOCC2)ccc1O | 109% | 96.5% (inactive) | 109% (inactive) | 106% (inactive) | 101% (inactive) | 4.21% (inactive) | 96.6% | 101% | -7.03% (inactive) | -0.82% (inactive)
8 | CC(=O)NC1CC2CCCC(C1)N2CC(=O)Nc1ccccc1 (stereo not given) | 95.5% | 97% (inactive) | 95.5% (inactive) | 88.9% (inactive) | 96.7% (inactive) | 11.4% (inactive) | 85.2% | 96.7% | 0.13% (inactive) | -6.98% (inactive)
9 | CC(NC(=O)c1ccco1)c1ccc2c(c1)OCCO2 (stereo not given) | 116% | 95.5% (inactive) | 116% (inactive) | 90.7% (inactive) | 96.3% (inactive) | 9.19% (inactive) | 87.1% | 96.3% | -5.73% (inactive) | -1.43% (inactive)
10 | CCCCCCC(=O)c1c(C)[nH]c(C(=O)OCC)c1C | 98% | 86.5% (inactive) | 98% (inactive) | 60.2% (inactive) | 92.7% (inactive) | 6.9% (inactive) | 85.8% | 92.7% | -5.73% (inactive) | 4.03% (inactive)
11 | CN(C1CCCCC1)S(=O)(=O)c1ccc(S(=O)(=O)N2CCCC2)cc1 | 84.5% | 92% (inactive) | 84.5% (inactive) | 78.3% (inactive) | 78.5% (inactive) | -19.2% (inactive) | 97.7% | 78.5% | -0.13% (inactive) | -4.92% (inactive)
12 | O=C(NCC1CCCO1)c1cccc(N2C(=O)C3C4C=CC(C4)C3C2=O)c1 (stereo not given) | 110% | 94% (inactive) | 110% (inactive) | 98.4% (inactive) | 100% (inactive) | 10.3% (inactive) | 89.8% | 100% | -6.4% (inactive) | -9.84% (inactive)
13 | Cc1cc2c(cc(C(=O)OCC(=O)NCc3cccs3)n2C(C)C)o1 | 83% | 63.5% (inactive) | 83% (inactive) | 37.3% (inactive) | 21.7% (active) | -30.4% (inactive) | 52.1% | 21.7% | -6% (inactive) | 5.9% (inactive)
14 | Cn1c(CN2CCOCC2)nnc1SCC(=O)NCCc1ccccc1 | 104% | 83% (inactive) | 104% (inactive) | 73.6% (inactive) | 91.8% (inactive) | 11.4% (inactive) | 80.4% | 91.8% | -2.08% (inactive) | -2.86% (inactive)
15 | COCCN1CN(S(=O)(=O)c2ccccc2)c2nc3ccccc3nc21 | 101% | 93.5% (inactive) | 101% (inactive) | 109% (inactive) | 98% (inactive) | -2.97% (inactive) | 101% | 98% | -3.95% (inactive) | 13.6% (inactive)
16 | N#CC1=C(N)N(c2ccccc2)C(c2ccco2)C1(C#N)C#N (stereo not given) | 95.5% | 99.5% (inactive) | 95.5% (inactive) | 102% (inactive) | 85.5% (inactive) | -0.88% (inactive) | 86.4% | 85.5% | -6.53% (inactive) | -2.54% (inactive)

Row | SMILES | viability [1] | Her2 level [2] | viability [3] | viability [4] | viability [5] | differential viability (reversal) ([6]; H69AR cells + 2 uM doxorubicin) | viability [6, 9] | viability [6, 10] | inhibition [7] | inhibition [8]
17 | CCOc1ccccc1N1CCN(c2nc3ccccc3nc2C(C#N)C(=O)OC)CC1 (stereo not given) | 74% | 78% (inactive) | 74% (inactive) | 71.7% (inactive) | 83.9% (inactive) | -4.64% (inactive) | 88.5% | 83.9% | 1.45% (inactive) | -2.1% (inactive)
18 | COc1ccccc1CC(NC(C)=O)C(=O)NC1CCN(c2nnnn2-c2ccccc2)CC1 (stereo not given) | 97% | 102% (inactive) | 97% (inactive) | 94.8% (inactive) | 96.5% (inactive) | -1.01% (inactive) | 97.5% | 96.5% | -0.95% (inactive) | 0% (inactive)
19 | Cc1ccc2c(c1)c1c3n2CC(=C2C(=O)OC(C)(C)OC2=O)NC3CCC1 (stereo not given) | 103% | 73% (inactive) | 103% (inactive) | 73.1% (inactive) | 94.6% (inactive) | 9.35% (inactive) | 85.3% | 94.6% | -4.67% (inactive) | -4.59% (inactive)
20 | Cc1nnc(SC(=O)N2c3ccccc3Sc3ccccc32)s1 | 114% | 6.5% (active) | 114% (inactive) | 13.2% (active) | 1.79% (active) | 0.105% (inactive) | 1.69% | 1.79% | 54% (active) | 8.67% (inactive)
21 | CCOc1ccc2oc(-c3ccccc3)c(C(=O)N3CCN(CCO)CC3)c2c1 | 97.5% | 83% (inactive) | 97.5% (inactive) | 74.3% (inactive) | 72.9% (inactive) | 3.36% (inactive) | 69.6% | 72.9% | -4.42% (inactive) | 0% (inactive)
22 | N#Cc1nc(-c2cccs2)oc1NCc1ccc(Cl)cc1 | 111% | 88.5% (inactive) | 111% (inactive) | 64.9% (inactive) | 73.8% (inactive) | -14.1% (inactive) | 87.9% | 73.8% | -5.66% (inactive) | 0.65% (inactive)
23 | COc1cccc(OCCSc2nnc3sc4ccccc4n23)c1 | 86% | 98% (inactive) | 86% (inactive) | 106% (inactive) | 85.3% (inactive) | -6.48% (inactive) | 91.8% | 85.3% | 2.73% (inactive) | 0.66% (inactive)
24 | COc1ccc(CNC(=O)Cn2nc(C(F)(F)F)c3c2CCC3)cc1 | 89.5% | 91.5% (inactive) | 89.5% (inactive) | 103% (inactive) | 99.5% (inactive) | 11.9% (inactive) | 87.6% | 99.5% | -6.13% (inactive) | 5.74% (inactive)
25 | Cc1cc(C(=O)Cn2cncn2)c(C)n1CCc1ccc(F)cc1 | 64% | 80% (inactive) | 64% (inactive) | 105% (inactive) | 89.2% (inactive) | -5.71% (inactive) | 95% | 89.2% | -5.41% (inactive) | 3.11% (inactive)
26 | Cc1sc2nc(SCC(=O)Nc3c(C)n(C)n(-c4ccccc4)c3=O)n(C)c(=O)c2c1C | 102% | 95.5% (inactive) | 102% (inactive) | 95.4% (inactive) | 97.3% (inactive) | 1.12% (inactive) | 96.2% | 97.3% | 0% (inactive) | 1.15% (inactive)
27 | CCOC(=O)c1sc(NC(=O)CSc2nnnn2-c2ccccc2)c(C(=O)OCC)c1C | 80% | 85% (inactive) | 80% (inactive) | 36.6% (inactive) | 65.7% (inactive) | 19.6% (inactive) | 46.1% | 65.7% | 4.68% (inactive) | -6.83% (inactive)
28 | COc1ccc(-c2c(=O)n(OCc3ccccn3)c3ccccc3[n+]2[O-])cc1OC | 105% | 98% (inactive) | 105% (inactive) | 87.6% (inactive) | 89.2% (inactive) | -2.4% (inactive) | 91.6% | 89.2% | -4% (inactive) | -3.65% (inactive)
29 | O=C(O)c1ccccc1C(=O)Nc1ccccc1 | 121% | 124% (inactive) | 121% (inactive) | 103% (inactive) | 105% (inactive) | 12.1% (inactive) | 92.8% | 105% | -6.97% (inactive) | -2.13% (inactive)
30 | COC(=O)c1cc(=O)n2c(-c3ccc(OC)cc3)csc2n1 | 110% | 97.5% (inactive) | 110% (inactive) | 96.2% (inactive) | 92.6% (inactive) | 10.6% (inactive) | 82.1% | 92.6% | -4.8% (inactive) | -0.16% (inactive)
31 | O=C(O)CSc1ccc2ccccc2n1 | 95.5% | 81% (inactive) | 95.5% (inactive) | 106% (inactive) | 90% (inactive) | 9.33% (inactive) | 80.7% | 90% | -7.47% (inactive) | 5.48% (inactive)
